ChEMBL document CHEMBL4819129, “Design, synthesis and lipid-lowering activities of penipyridone derivatives” (Bioorg Med Chem, 2021)
Active and inactive are the calls of the source. The calls are words filed in the database; no cut-off is given here.

Experiments:
HepG2 [1] = assay: Hypolipidemic activity in human HepG2 cells assessed as inhibition of oleic acid-induced lipid accumulation at 10 uM; format: functional, cell-based
Outline: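 Oleic acid-induced lipid accumulation in HepG2; cells given 100 μM oleic acid with or without compound at 10 μM in DMSO; DMSO-only and OA-only controls, Simvastatin 10 μM positive control. Lipid quantified by oil red O staining. Mean ± SD, n = 4–6, at least three independent experiments.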

HepG2 [2] = assay: Cytotoxicity against human HepG2 cells assessed as reduction in cell viability at 100 uM by MTT assay; format: cell-based; details: hepg2, 100 µM
Outline: (§1)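 MTT viability in HepG2 seeded at 1.2 × 10⁴ cells/well, grown 24 h, then given serial dilutions from DMSO stocks (0.22 μm-filtered) in DMEM + 10% FBS, DMSO as control; 48 h at 37 °C. MTT 5 mg/mL in PBS added for 4 h, formazan dissolved in 10% SDS/0.01 N HCl, A490 read; DMSO wells = 100% viable. Mean ± SD, n = 6.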

HepG2 [3] = assay: Cytotoxicity against human HepG2 cells assessed as reduction in cell viability at 400 uM incubated for 48 hrs by MTT assay; format: cell-based; details: hepg2, 48 h; outline: as §1
HepG2 [4] = assay: Hypolipidemic activity in human HepG2 cells assessed as inhibition of oleic acid-induced triglyceride accumulation at 10 uM after 24 hrs; format: functional, cell-based
Outline: (§2)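 HepG2 in 12-well plates at 2 × 10⁵ cells/well, 37 °C; after 24 h, co-treated 24 h with 100 μmol/L oleic acid plus compound (DMSO vehicle) or Simvastatin 10 μM. Cells rinsed twice in PBS, lysed on ice 20 min, and triglyceride and total cholesterol contents measured. OA-only cells served as reference. Mean ± SD, n = 4.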

HepG2 [5] = assay: Hypolipidemic activity against oleic acid-induced lipid accumulation in human HepG2 cell model assessed as decrease in triglycerides level at 20 uM measured after 24 hrs; format: functional; design: scale not given: the % may be the effect or the level left; outline: as §2
HepG2 [6] = assay: Hypolipidemic activity against oleic acid-induced lipid accumulation in human HepG2 cell model assessed as decrease in total cholestrol level at 20 uM measured after 24 hrs; format: functional; design: scale not given: the % may be the effect or the level left; outline: as §2
HepG2 [7] = assay: Hypolipidemic activity against oleic acid-induced lipid accumulation in human HepG2 cell model assessed as decrease in total cholestrol level at 5 uM measured after 24 hrs; format: functional; design: scale not given: the % may be the effect or the level left; outline: as §2
HepG2 [8] = assay: Hypolipidemic activity in human HepG2 cells assessed as reduction in OA-induced lipid accumulation incubated for 1 hrs by Oil Red O staining based assay; format: functional, cell-based; details: time 24.0 hrs, in the assay text read “24 hrs” for “1 hrs”
Outline: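 Oil red O: HepG2 fixed in 10% neutral formalin 1 h at room temperature, PBS-washed, stained 1 h with 0.5% oil red O in 60% isopropanol, water-washed and imaged (40×). For quantification, stained lipid droplets (30 min) washed with 70% ethanol and absorbance read at 358 nm.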

HepG2 [9] = assay: Hypolipidemic activity against oleic acid-induced lipid accumulation in human HepG2 cell model assessed as decrease in triglycerides level at 10 uM measured after 24 hrs; format: functional; design: scale not given: the % may be the effect or the level left; outline: as §2
HepG2 [10] = assay: Hypolipidemic activity against oleic acid-induced lipid accumulation in human HepG2 cell model assessed as decrease in total cholestrol level at 10 uM measured after 24 hrs; format: functional; design: scale not given: the % may be the effect or the level left; outline: as §2

SMILES	Activity (HepG2 [1])	further results
COc1ccc(Cn2cc(C(N)=O)c(=O)cc2[C@@H](OC(C)=O)c2ccccc2)cc1	inactive	
CC(=O)O[C@@H](c1ccccc1)c1cc(OCCN2CCCC2)c(C(N)=O)cn1	Active	
CCOC(=O)COc1cc([C@@H](OC(C)=O)c2ccccc2)ncc1C(N)=O	Active	Activity (HepG2 [2]): Non-Toxic; Activity (HepG2 [3]): Non-Toxic; Activity (HepG2 [4]): Active
CC(=O)O[C@@H](c1ccccc1)c1cc(OCCN2CCSCC2)c(C(N)=O)cn1	Active	Activity (HepG2 [2]): Non-Toxic; Activity (HepG2 [3]): Non-Toxic; Activity (HepG2 [4]): Active; Activity (HepG2 [5]): 30.2%; Activity (HepG2 [6]): 14.8%; Activity (HepG2 [7]): 12.8%; Activity (HepG2 [8]): Dose-Dependent Effect
CCC(C)(C)C(=O)O[C@H]1C[C@@H](C)C=C2C=C[C@H](C)[C@H](CC[C@@H]3C[C@@H](O)CC(=O)O3)[C@H]21 [SIMVASTATIN]		Activity (HepG2 [9]): 29.1%; Activity (HepG2 [10]): 12.1%
CC(=O)O[C@@H](c1ccccc1)c1cc(OCCN(C)C)c(C(N)=O)cn1	Active	Activity (HepG2 [2]): Non-Toxic
CC(=O)O[C@@H](c1ccccc1)c1cc(OCCO)c(C(=O)N(C)C)cn1	inactive	
NC(=O)c1cn(CCO)c(-c2ccccc2)cc1=O	Active	Activity (HepG2 [2]): Non-Toxic
CC(=O)O[C@@H](c1ccccc1)c1cc(=O)c(C(N)=O)cn1CCN1CCCCC1	Active	
CC(=O)O[C@@H](c1ccccc1)c1cc(=O)c(C(N)=O)cn1Cc1cc(C(F)(F)F)cc(C(F)(F)F)c1	inactive	
COCCn1cc(C(N)=O)c(=O)cc1[C@@H](OC(C)=O)c1ccccc1	inactive	
COCCOc1cc([C@@H](OC(C)=O)c2ccccc2)ncc1C(N)=O	inactive	
CC(=O)O[C@@H](c1ccccc1)c1cc(=O)c(C(=O)NC(=O)CC(C)C)cn1CCO	Active	
CC(=O)O[C@@H](c1ccccc1)c1cc(OCc2cc(C(F)(F)F)cc(C(F)(F)F)c2)c(C(N)=O)cn1	inactive	
CC(=O)O[C@@H](c1ccccc1)c1cc(=O)c(C(N)=O)cn1CCN1CCCC1	Active	
CC(C)CC(=O)O[C@@H](c1ccccc1)c1cc(=O)c(C(N)=O)cn1CCO	inactive	
CC(=O)O[C@@H](c1ccccc1)c1cc(=O)c(C(N)=O)cn1Cc1ccccc1	inactive	
CC(=O)O[C@@H](c1ccccc1)c1cc(=O)c(C(N)=O)cn1CCN(C)C	Active	Activity (HepG2 [2]): Non-Toxic
CC(=O)O[C@@H](c1ccccc1)c1cc(OCCN2CCOCC2)c(C(N)=O)cn1	Active	Activity (HepG2 [2]): Non-Toxic
CC(C)CC(=O)O[C@@H](c1ccccc1)c1cc(OCCO)c(C(N)=O)cn1	inactive	
CC(=O)O[C@@H](c1ccccc1)c1cc(OCc2ccccc2)c(C(N)=O)cn1	inactive	
NC(=O)c1cnc([C@@H](O)c2ccccc2)cc1OCCO	inactive	
NC(=O)c1cnc(Cc2ccccc2)cc1OCCO	Active	Activity (HepG2 [2]): Non-Toxic
CC(=O)O[C@H](c1ccccc1)c1cc(OCCO)c(C(N)=O)cn1	inactive	
CC(=O)O[C@@H](c1ccccc1)c1cc(OCCO)c(C(N)=O)cn1	Active	Activity (HepG2 [3]): Non-Toxic; Activity (HepG2 [4]): Active
